# From PMC7455490 (Science Advances, 2020)
# Where no end group is shown, it is not given here. [ ]: non-standard residue; d: D form.
# B1: rhodamine B-labeled RGP (RhB-RGP) (peptide)
# peptide: RW[code r]NMGGGGIVRRADRAAVP
# modifications: also: rhodamine B label, position not given here
# B2: RGP (RWr…), αvβ3 integrin-specific peptide (peptide)
# peptide: RWRNMGGGGIVRRADRAAVP
# modifications: not fully specified (residue 3); printed as RWrNMGGGGIVRRADRAAVP
# Columns and labels:
# [1] = test system: B16F10 tumor-bearing mice; experiment: In vivo distribution after topical application, fluorescence imaging; conditions: 10 μg per mouse, 1, 3 and 6 hours
# Method in brief: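 Mice were anaesthetized and dorsal skin depilated, then DiI-labelled peptide-modified vesicles were applied topically. Whole-body fluorescence was imaged. Tumors and major organs were collected for fluorescence imaging at 6 hours after application.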
# [2] = test system: B16F10 melanoma in C57BL/6 mice; experiment: Antitumor performance, second wave; type: in vivo; conditions: NIR 0.6 W/cm^2, within 3 min, thermographic imaging
# Method in brief: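 B16F10 cells (3 × 10^6 per mouse) implanted s.c. in right flank of C57BL/6 mice; treatment began at 100 mm3 tumors. Groups (n = 6) got topical ICG-loaded test formulations (0.5 mg OMV/kg). Unabsorbed material was wiped off at 12 h, then the whole tumor was irradiated under anaesthesia at 808 nm, 0.6 W/cm2, 3 min. Tumor sections: TUNEL with proteinase K (20 μg/ml), fluorescein-dUTP 90 min, DAPI counterstain, confocal imaging. Also Fontana-Masson melanin stain, and IHC for cleaved caspase 3, CD63 and S100-β with HRP secondaries and hematoxylin counterstain.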
# [3] = Photothermal response to NIR irritation; type: physicochemical; conditions: 1 μg/ml, 808 nm NIR 2 W/cm^2 for 3 min, n = 3
# B16F10 cells [4] = experiment: qRT-PCR gene levels in treated B16F10 cells; type: cell-based, mouse; conditions: B16F10, + NIR, n = 3
# B16F10 cells [5] = experiment: WB protein levels in treated B16F10 cells or their derived OMVs; type: cell-based, mouse; conditions: B16F10, + NIR (Fig. 4G)
# [6] = test system: dorsal skin of C57BL/6 mice; experiment: Skin penetration test, fluorescence in skin slices; type: in vivo; conditions: topical, 10 μg per mouse, 6 hours, fluorescence microscopy
# Method in brief: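 C57BL/6 mice, 4 weeks old, were anaesthetised and had their dorsal skin depilated. Once skin had restored full function, GFP-labelled test vesicles or free FITC-BSA were applied topically. After 6 h the mice were killed by cervical dislocation, and treated dorsal skin was collected, washed, paraffin-embedded and cut into 6 μm sections. Penetration depth was observed by fluorescence microscopy.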
# L02 cells = experiment: Peptide binding by flow cytometry, L02; type: cell-based, human; conditions: 5 μM peptide, 2 hours, low αvβ3 expression
# Method in brief: (§1)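 Cells were grown in DMEM with 10% FBS and penicillin/streptomycin at 37°C, 5% CO2. They were seeded at 10^6 per well and cultured 24 h at 37°C. Then 5 μM test peptide was added for 2 h. Cells were washed twice with 4°C PBS, and intracellular fluorescence intensity was read by flow cytometry.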
# B16F10 cells [7] = experiment: Peptide binding by flow cytometry, B16F10; type: cell-based, mouse; conditions: 5 μM peptide, 2 hours, compared with L02 cells
# Method in brief: as §1
# [8] = Transdermal delivery of TRAIL, Franz diffusion cells; type: in vitro ADME, mice; conditions: C57BL/6 mouse skin, ELISA, n = 3
# Method in brief: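 Excised C57BL/6 mouse skin was mounted in Franz diffusion cells, with vesicle suspensions (1 μg/ml) in the donor cell. Receptor samples were withdrawn at 0.5, 1, 2, 4, 8, 10 and 24 h and replaced with fresh PBS. TRAIL in the receptor samples was quantified by ELISA.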
# [9] = Bioactivity of TRAIL at high temperatures; conditions: 55 and 60°C, n = 3
# [10] = biological target: αvβ3 integrin on B16F10 melanoma cells (mouse (endogenous in B16F10), UniProt P43406 31-1044; O54890 26-787); experiment: flow cytometry on cells
# αvβ3 integrin on B16F10 melanoma cells, sequence (P43406 31-1044, chain 1 of 2): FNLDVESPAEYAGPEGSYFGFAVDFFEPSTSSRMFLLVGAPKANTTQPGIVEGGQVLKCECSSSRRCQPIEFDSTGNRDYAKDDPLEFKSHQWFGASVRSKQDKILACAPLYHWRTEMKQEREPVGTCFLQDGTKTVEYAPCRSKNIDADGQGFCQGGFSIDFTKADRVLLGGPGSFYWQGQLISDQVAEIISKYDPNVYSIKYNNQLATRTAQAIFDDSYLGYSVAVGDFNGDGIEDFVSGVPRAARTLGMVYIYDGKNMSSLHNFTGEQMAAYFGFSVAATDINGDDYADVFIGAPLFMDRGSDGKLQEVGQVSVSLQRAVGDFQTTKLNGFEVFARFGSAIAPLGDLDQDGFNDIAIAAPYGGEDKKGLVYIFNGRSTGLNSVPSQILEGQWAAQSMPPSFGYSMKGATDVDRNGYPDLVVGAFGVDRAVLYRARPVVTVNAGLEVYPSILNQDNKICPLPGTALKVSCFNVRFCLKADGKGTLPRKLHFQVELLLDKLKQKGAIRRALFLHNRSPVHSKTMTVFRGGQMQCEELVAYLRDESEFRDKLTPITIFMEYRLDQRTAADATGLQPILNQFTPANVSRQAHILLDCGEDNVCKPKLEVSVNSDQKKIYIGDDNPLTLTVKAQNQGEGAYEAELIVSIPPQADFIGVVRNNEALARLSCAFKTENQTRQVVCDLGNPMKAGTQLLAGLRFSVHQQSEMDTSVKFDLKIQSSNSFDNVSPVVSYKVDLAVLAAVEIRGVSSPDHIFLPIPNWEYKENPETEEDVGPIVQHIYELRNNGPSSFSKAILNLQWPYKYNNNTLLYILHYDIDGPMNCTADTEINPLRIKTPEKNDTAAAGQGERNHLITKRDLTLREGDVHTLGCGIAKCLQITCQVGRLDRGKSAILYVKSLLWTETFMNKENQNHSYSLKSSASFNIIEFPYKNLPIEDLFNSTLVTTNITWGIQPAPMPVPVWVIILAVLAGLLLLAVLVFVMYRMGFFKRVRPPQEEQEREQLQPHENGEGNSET
# αvβ3 integrin on B16F10 melanoma cells, sequence (O54890 26-787, chain 2 of 2): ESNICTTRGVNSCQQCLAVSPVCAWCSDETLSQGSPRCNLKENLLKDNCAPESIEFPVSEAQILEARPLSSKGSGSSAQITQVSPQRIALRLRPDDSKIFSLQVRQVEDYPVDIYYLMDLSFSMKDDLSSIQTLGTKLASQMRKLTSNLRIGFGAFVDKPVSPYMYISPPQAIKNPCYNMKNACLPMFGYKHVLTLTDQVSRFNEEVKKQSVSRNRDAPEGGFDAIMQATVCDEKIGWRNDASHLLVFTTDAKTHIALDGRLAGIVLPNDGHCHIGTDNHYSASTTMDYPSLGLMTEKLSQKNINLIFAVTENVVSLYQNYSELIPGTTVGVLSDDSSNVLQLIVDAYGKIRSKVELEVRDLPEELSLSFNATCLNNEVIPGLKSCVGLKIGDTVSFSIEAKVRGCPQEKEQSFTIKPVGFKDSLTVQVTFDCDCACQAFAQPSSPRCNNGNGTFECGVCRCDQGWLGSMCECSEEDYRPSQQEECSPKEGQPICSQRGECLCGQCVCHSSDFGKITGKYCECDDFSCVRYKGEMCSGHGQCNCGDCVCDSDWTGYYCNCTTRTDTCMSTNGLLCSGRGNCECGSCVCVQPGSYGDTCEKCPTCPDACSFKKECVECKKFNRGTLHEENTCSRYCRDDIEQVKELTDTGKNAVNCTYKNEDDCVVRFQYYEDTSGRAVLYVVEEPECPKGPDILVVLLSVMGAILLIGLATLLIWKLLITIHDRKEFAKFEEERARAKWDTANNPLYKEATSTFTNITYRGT
# [11] = biological target: human recombinant αvβ3 integrin (R&D Systems), NT-647 labelled (human) (UniProt P06756); experiment: MST
molecule,measurement,setting,value
"CCCCCCCCCCCCCCCCCCN1C(=CC=CC2=[N+](CCCCCCCCCCCCCCCCCC)c3ccccc3C2(C)C)C(C)(C)c2ccccc21.[O-][Cl+3]([O-])([O-])[O-] [Dil, 1,1′-dioctadecyl-3,3,3′,3′-tetramethylindocarbocyanine perchlorate]",fluorescence at tumor site after topical application,[1],Low fluorescent signal
"CC1(C)C(/C=C/C=C/C=C/C=C2\N(CCCCS(=O)(=O)O)c3ccc4ccccc4c3C2(C)C)=[N+](CCCCS(=O)(=O)[O-])c2ccc3ccccc3c21 [ICG, indocyanine green]",temperature of tumor sites,[2],around 32 °C
same,temperature reached from 25°C upon NIR irritation,[3],35 °C
same,"c-FLIP mRNA level, decreased to",B16F10 cells [4],63%
same,"survivin mRNA level, decreased to",B16F10 cells [4],56%
same,increase of cleaved caspase 3 level,B16F10 cells [5],2.4 fold
same,increase of cleaved caspase 8 level,B16F10 cells [5],3.3 fold
FITC-BSA: fluorescein isothiocyanate (FITC)–labeled bovine serum albumin,"penetration through SC, fluorescence in skin slices",[6],incapable of penetrating through SC
"RhB-RGP: rhodamine B–labeled RGP (RW[code r]NMGGGGIVRRADRAAVP; also: rhodamine B label, position not given here)",binding to L02 cells,L02 cells,weak binding
same,binding to B16F10 cells,B16F10 cells [7],significantly enhanced
TRAIL: Recombinant human tumor necrosis factor related apoptosis-inducing ligand,transdermal amount of TRAIL,[8],too low to be detected
same,bioactivity of TRAIL at high temperatures,[9],No loss of bioactivity
B1,fold fluorescence intensity against RhB-RGD,[10],6.3 fold
B2,Kd,[11],1.54 nM
